Test results: ChEMBL document CHEMBL4613248, “Twelfth-Position Deuteration of Nevirapine Reduces 12-Hydroxy-Nevirapine Formation and Nevirapine-Induced Hepatocyte Death” (J Med Chem, 2020)

How the values were obtained:
[1] = system: Hepatocyte; experiment: Induction of change in Endog protein expression in C57BL/6J mouse primary hepatocytes at 400 uM incubated for 8 hrs by relative-quantitation label-free proteomics analysis relative to NVP; type: cell-based
Method in brief: (§1)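 Fresh primary hepatocytes from male C57BL/6J mice aged 8–13 weeks, adhered overnight, then given fresh medium containing compound (400 μM), NVP (400 μM) or vehicle (0.2% DMSO) for 8 h. Lysate reduced (DTT) and alkylated (iodoacetamide), acetone-precipitated and digested with trypsin. Label-free Top10 nanoLC-MS with precursor ion area quantitation; unpaired t test P values, Cohen's d effect size.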

[2] = system: Hepatocyte; experiment: Induction of change in KARS protein expression in human primary hepatocytes at 10 uM incubated for 48 hrs by relative-quantitation label-free proteomics analysis relative to NVP; type: cell-based
Method in brief: as §1, with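 “Cryoplateable pooled human” for “Fresh primary”, “(10 mixed-sex donors per pool; three pools),” for “from male C57BL/6J mice aged 8–13 weeks,”, “(10” for “(400”, “(0.1%” for “(0.2%”, “48” for “8”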

[3] = Drug metabolism in C57BL/6J mouse primary hepatocytes assessed as Cytochrome P450-mediated formation of 8-OHD3NVP at 10 uM incubated for 24 hrs by uHPLC-MS analysis; type: ADME, cell-based
Method in brief: (§2)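 Fresh hepatocytes from male C57BL/6J mice (8–13 weeks), adhered overnight, then 10 μM substrate or vehicle (0.1% DMSO) for 24 h. Medium extracted with acetonitrile (50% final), dried, reconstituted in methanol; uHPLC-Orbitrap targeted SIM plus PRM (monooxygenated metabolites) or high-resolution ions (O-glucuronides, 459.1510/462.1700 ±5 ppm); four experimental replicates.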

[4] = system: Hepatocyte; experiment: Induction of change in ACSF3 protein expression in human primary hepatocytes at 10 uM incubated for 48 hrs by relative-quantitation label-free proteomics analysis relative to NVP; type: cell-based
Method in brief: as §1, with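 “Cryoplateable pooled human” for “Fresh primary”, “(10 mixed-sex donors per pool; three pools),” for “from male C57BL/6J mice aged 8–13 weeks,”, “(10” for “(400”, “(0.1%” for “(0.2%”, “48” for “8”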

[5] = target: Cytochrome P450 3A4 (Homo sapiens, UniProt P08684); experiment: Drug metabolism assessed as human CYP3A4-mediated formation of 2-OHNVP at 10 uM pre-incubated for 30 mins followed by addition of NADPH regenerating reagents by uHPLC-MS analysis; type: ADME; conditions: recombinant enzyme
Sequence of Cytochrome P450 3A4 (P08684 whole entry): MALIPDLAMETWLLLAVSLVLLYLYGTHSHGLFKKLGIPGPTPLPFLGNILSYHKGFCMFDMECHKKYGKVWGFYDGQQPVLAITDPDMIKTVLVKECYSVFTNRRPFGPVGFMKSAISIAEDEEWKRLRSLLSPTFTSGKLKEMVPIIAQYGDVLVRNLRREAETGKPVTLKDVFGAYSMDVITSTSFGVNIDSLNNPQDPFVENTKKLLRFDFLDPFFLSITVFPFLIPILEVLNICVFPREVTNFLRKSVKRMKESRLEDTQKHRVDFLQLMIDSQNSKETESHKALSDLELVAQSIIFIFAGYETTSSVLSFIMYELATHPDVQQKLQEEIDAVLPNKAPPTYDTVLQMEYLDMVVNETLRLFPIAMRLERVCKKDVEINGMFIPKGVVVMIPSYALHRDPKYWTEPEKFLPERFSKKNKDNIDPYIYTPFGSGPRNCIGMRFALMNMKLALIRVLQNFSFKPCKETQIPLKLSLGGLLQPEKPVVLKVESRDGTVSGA
Method in brief: (§3)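 Insect-cell microsomes with single cDNA-expressed human P450 (100 nM) in 0.1 M potassium phosphate; 10 μM substrate prewarmed 5 min at 37 °C with NADPH-regenerating system, reaction started by adding microsomes; 30 min at 37 °C, 0.1% DMSO. Stopped, dried, reconstituted in methanol; triple-quadrupole SRM (12-OH 283.1→223.0, 2-OH 283.1→160.9, 3-OH 283.1→241.9), peak height; three replicates, mean ± SD.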

[6] = system: Hepatocyte; experiment: Induction of change in SARNP protein expression in human primary hepatocytes at 10 uM incubated for 48 hrs by relative-quantitation label-free proteomics analysis relative to NVP; type: cell-based
Method in brief: as §1, with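 “Cryoplateable pooled human” for “Fresh primary”, “(10 mixed-sex donors per pool; three pools),” for “from male C57BL/6J mice aged 8–13 weeks,”, “(10” for “(400”, “(0.1%” for “(0.2%”, “48” for “8”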

[7] = system: Hepatocyte; experiment: Induction of change in ALAD protein expression in human primary hepatocytes at 10 uM incubated for 48 hrs by relative-quantitation label-free proteomics analysis relative to NVP; type: cell-based
Method in brief: as §1, with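 “Cryoplateable pooled human” for “Fresh primary”, “(10 mixed-sex donors per pool; three pools),” for “from male C57BL/6J mice aged 8–13 weeks,”, “(10” for “(400”, “(0.1%” for “(0.2%”, “48” for “8”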

[8] = target: Cytochrome P450 2C19 (Homo sapiens, UniProt P33261); experiment: Drug metabolism assessed as human CYP2C19-mediated formation of 12-OHNVP at 10 uM pre-incubated for 30 mins followed by addition of NADPH regenerating reagents by uHPLC-MS analysis; type: ADME; conditions: recombinant enzyme; method in brief: as §3
Sequence of Cytochrome P450 2C19 (P33261 whole entry): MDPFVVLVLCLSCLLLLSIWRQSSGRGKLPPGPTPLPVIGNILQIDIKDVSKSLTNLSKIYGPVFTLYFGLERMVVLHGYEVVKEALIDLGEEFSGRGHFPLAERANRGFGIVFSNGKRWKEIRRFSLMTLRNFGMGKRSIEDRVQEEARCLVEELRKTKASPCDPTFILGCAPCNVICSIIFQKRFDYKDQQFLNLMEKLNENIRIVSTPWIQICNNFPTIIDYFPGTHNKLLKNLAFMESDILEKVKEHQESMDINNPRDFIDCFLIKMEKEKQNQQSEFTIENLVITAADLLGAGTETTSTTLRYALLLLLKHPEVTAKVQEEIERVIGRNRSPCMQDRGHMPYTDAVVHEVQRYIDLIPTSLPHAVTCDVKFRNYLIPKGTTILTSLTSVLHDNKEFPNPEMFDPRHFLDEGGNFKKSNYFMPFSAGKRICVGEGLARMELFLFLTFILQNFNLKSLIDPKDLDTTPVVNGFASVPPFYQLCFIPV

[9] = target: T1, Cytochrome P450 2C8 (Homo sapiens, UniProt P10632); experiment: Drug metabolism assessed as human CYP2C8-mediated formation of 12-OHNVP at 10 uM […] by uHPLC-MS analysis; type: ADME; conditions: recombinant enzyme; method in brief: as §3
T1 sequence (P10632 whole entry): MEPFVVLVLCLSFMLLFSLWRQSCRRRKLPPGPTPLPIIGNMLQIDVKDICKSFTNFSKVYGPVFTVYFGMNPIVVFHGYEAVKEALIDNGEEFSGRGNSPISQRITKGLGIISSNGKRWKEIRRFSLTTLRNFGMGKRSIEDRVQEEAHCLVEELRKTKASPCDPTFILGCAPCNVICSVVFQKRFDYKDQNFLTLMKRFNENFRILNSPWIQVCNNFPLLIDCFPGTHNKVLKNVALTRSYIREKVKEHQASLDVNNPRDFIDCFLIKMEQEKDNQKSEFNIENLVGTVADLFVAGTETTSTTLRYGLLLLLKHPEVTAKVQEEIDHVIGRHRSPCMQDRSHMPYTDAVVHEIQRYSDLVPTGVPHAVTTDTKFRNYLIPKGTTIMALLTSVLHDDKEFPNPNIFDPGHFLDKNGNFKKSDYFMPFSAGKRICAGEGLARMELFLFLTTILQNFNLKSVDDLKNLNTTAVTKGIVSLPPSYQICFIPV

[10] = system: Hepatocyte; experiment: Induction of change in NOL6 protein expression in human primary hepatocytes at 10 uM incubated for 48 hrs by relative-quantitation label-free proteomics analysis relative to NVP; type: cell-based
Method in brief: as §1, with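 “Cryoplateable pooled human” for “Fresh primary”, “(10 mixed-sex donors per pool; three pools),” for “from male C57BL/6J mice aged 8–13 weeks,”, “(10” for “(400”, “(0.1%” for “(0.2%”, “48” for “8”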

[11] = Drug metabolism in C57BL/6J mouse primary hepatocytes assessed as 12-O-GlucD2NVP metabolite formation at 10 uM incubated for 24 hrs by uHPLC-MS analysis; type: ADME, cell-based, Hepatocyte; method in brief: as §2
[12] = system: Hepatocyte; experiment: Induction of change in CYC1 protein expression in human primary hepatocytes at 10 uM incubated for 48 hrs by relative-quantitation label-free proteomics analysis relative to NVP; type: cell-based
Method in brief: as §1, with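 “Cryoplateable pooled human” for “Fresh primary”, “(10 mixed-sex donors per pool; three pools),” for “from male C57BL/6J mice aged 8–13 weeks,”, “(10” for “(400”, “(0.1%” for “(0.2%”, “48” for “8”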

[13] = target: T2, Cytochrome P450 1A2 (Homo sapiens, UniProt P05177); experiment: Drug metabolism assessed as human CYP1A2-mediated formation of 12-OHNVP at 10 uM pre-incubated for 30 mins followed by addition of NADPH regenerating reagents by uHPLC-MS analysis; type: ADME; conditions: recombinant enzyme; method in brief: as §3
T2 sequence (P05177 whole entry): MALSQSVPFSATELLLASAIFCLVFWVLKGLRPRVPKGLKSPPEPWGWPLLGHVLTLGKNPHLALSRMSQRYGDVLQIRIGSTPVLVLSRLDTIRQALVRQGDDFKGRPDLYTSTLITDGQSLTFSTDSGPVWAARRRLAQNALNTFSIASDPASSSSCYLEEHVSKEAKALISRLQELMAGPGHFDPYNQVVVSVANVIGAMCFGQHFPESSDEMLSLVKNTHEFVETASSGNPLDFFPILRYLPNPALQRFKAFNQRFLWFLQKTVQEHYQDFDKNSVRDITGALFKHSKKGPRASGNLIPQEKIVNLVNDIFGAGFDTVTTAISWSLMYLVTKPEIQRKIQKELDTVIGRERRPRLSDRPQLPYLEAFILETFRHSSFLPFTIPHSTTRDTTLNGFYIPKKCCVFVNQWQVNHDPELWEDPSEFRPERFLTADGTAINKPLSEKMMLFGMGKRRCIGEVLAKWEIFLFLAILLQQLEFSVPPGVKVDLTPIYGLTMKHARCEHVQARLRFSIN

[14] = system: Hepatocyte; experiment: Toxicity in C57BL/6J mouse primary hepatocytes assessed as reduction in cell viability by measuring EtBr-positive cell nuclei level at 400 uM incubated for 8 hrs by EtBr/AcrO staining based assay (reference value: 19%)
Method in brief: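 Fresh male C57BL/6J mouse hepatocytes on collagen-coated coverslips, 400 μM compound or vehicle (0.2% DMSO) for 8 h; 10 μM staurosporine as positive control. Ethidium bromide/acridine orange costaining, imaging, percentage of EtBr-positive nuclei scored as dead cells; unpaired two-tailed t test.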

SMILES: [2H]C([2H])([2H])c1ccnc2c1NC(=O)c1cccnc1N2C1CC1
- fold change (FC) [1]: 2.07
- fold change (FC) [2]: -1.42
- Drug metabolism [3]: Metabolite_Notdetected
- fold change (FC) [4]: -1.63
- Drug metabolism [5]: Metabolite_Detected
- fold change (FC) [6]: -1.65
- fold change (FC) [7]: -1.86
- Drug metabolism [8]: Metabolite_Detected
- Drug metabolism [9]: Metabolite_Detected
- fold change (FC) [10]: -1.85
- Drug metabolism [11]: Metabolite_Notdetected
- fold change (FC) [12]: -1.4
- Drug metabolism [13]: Metabolite_Detected
- Activity [14]: 36.8%
